# Source: PubChem BioAssay
# T cruzi inh = blocks replication of Trypanosoma cruzi | actives 1.4% (n = 300,000) | T. cruzi beta-gal in NIH3T3, luminescence, 90 h | inhibition, % (concentration not given with the values);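 active means mean inhibition across valid replicates above about 55%, limit read from the data; inconclusive means mean below that limit but half or more replicates reach it; inactive means mean below it, under half of replicates reach it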;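 further: signal also drops with host cell toxicity which is not excluded here; 0% = plate median of DMSO wells and 100% = zero luminescence signal; higher percent means less beta-gal luminescence so fewer parasites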
#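 Read-out: Parasite load inhibition, % | Test system: Mouse NIH/3T3 fibroblasts infected with β-gal-expressing T. cruzi Tulahuen C4 | Amount: 5,000 cells/well | Medium: DMEM, 2% fetal bovine serum | Signal: GalScreen β-gal luminescence, detergent lysis, 60 min | Timing: 3 h attach, ≥90 h co-culture | Also added: Tulahuen C4 trypomastigotes, 5000/well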
# Mdm2 MdmX PPI = human Mdm2/MdmX binding inhibition | O15151+Q00987 | SaOS-2 split-luciferase Mdm2/MdmX complementation, luminescence | inhibition, % at 8 µM | actives 3% (n = 330,000) | AID 485346;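 active means inhibition of at least 50% at 8 µM in the primary screen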
# Target sequence (O15151 whole entry, looked up): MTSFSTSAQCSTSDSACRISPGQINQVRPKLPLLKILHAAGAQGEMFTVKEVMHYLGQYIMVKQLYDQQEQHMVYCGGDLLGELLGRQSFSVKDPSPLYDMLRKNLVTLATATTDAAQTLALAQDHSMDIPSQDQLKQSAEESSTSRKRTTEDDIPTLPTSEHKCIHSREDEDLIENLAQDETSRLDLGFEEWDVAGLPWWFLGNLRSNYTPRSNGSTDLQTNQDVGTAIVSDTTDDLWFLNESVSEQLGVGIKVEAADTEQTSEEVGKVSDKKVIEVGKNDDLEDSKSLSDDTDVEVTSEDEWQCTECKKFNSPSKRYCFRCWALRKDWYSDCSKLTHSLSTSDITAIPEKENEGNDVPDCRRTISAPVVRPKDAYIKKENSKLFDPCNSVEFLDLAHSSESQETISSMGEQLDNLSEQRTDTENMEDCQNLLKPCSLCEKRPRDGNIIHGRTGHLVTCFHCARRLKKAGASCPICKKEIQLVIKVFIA
# Target sequence (Q00987 whole entry, looked up): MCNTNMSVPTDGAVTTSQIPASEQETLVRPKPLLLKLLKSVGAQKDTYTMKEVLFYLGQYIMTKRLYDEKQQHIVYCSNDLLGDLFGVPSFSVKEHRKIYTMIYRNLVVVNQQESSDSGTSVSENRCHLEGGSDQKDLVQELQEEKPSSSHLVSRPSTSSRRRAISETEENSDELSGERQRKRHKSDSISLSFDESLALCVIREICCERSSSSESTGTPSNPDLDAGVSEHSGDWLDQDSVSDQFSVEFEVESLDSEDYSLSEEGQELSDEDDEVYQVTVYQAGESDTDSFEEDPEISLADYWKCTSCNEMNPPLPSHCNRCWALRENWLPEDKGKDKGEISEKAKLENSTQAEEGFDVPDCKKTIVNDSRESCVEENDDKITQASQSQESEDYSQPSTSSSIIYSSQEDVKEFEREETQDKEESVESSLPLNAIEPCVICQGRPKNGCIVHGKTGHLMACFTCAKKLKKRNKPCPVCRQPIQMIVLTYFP
# SKKanGAS inh = blocks kanamycin growth of S. pyogenes SKKanGAS strain | inhibition, % at 7.5 µM | BacTiter-Glo, 6 h | AID 1662 | actives 1.3% (n = 300,000);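 active means mean replicate score, as percent of positive control median, at least 50; inconclusive means mean below 50 but one replicate at or above 50; inactive means mean and every replicate below 50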;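 further: strain carries kanamycin resistance gene driven by streptokinase promoter and grows in 40 µg/ml kanamycin; loss of luminescence reflects streptokinase promoter inhibition or plain growth inhibition; 0% = median of DMSO wells and 100% = positive control at its reference dose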
# aSyn UTR inh = 5' untranslated region of α-synuclein, MLPCN primary screen; alpha-synuclein 5'UTR reporter, inhibitor activity; actives 0.82% (n = 300,000); inhibition, % (tested at 7.5 µM); AID 1813; in the data active means inhibition above about 60%; inconclusive means no clear call, values can overlap the other calls;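 further: H4 neuroglioblastoma cells stably carrying SNCA 5'UTR luciferase fusion; 0% = DMSO wells and 100% = positive control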
# CSC inhib = cancer stem cell inhibition. cancer stem cell-like cells viability, luminescence. inhibition, % at 7.5 µM. actives 1.1% (n = 300,000). AID 2717; in the data active means inhibition above about 75%; inconclusive means no clear call, values can overlap the other calls; tested in HMLE shEcad cells
# Starred values were filed as active, the others as inactive; ? = inconclusive; nt = no result given. Only some compounds are listed: those with a hit (about 5.4% of all), similar ones and a draw of the others.
SMILES,T cruzi inh,Mdm2 MdmX PPI,SKKanGAS inh,aSyn UTR inh,CSC inhib
CC(C)(C)c1cc(C(=O)NCCN2CCCC2)cc(C(C)(C)C)c1,71*,25,-11,-82,-3
O=C(O)c1ccc(C=C(c2nc3ccccc3s2)c2nc3ccccc3s2)cc1,-14,18,35,-32,82*
Cc1ccccc1C(=O)NNC(=S)NC(=O)c1ccc(Cl)cc1Cl,-28,5,28,-13,nt
Cc1onc(-c2c(Cl)cccc2Cl)c1C(=O)Nc1nc(C(C)(C)C)cs1,-14,40,-4,80*,nt
O=C(CCCc1ccccc1)N1CCN(C2CCCCC2)CC1,-30,-34,-1,-115,nt
CCOc1ccc(OCc2cccc(C(=O)Nc3ccc(CN4CCCCC4)cc3)c2)cc1,26,46,12,?,79*
O=C(CN1C(=O)NC2(CCCC2)C1=O)NCc1ccc(Cl)cc1,nt,16,nt,nt,-11
Cc1[nH]c2c(Cl)cccc2c(=O)c1CN1CCCCCC1,57*,20,-6,5,7
CCC(C)n1c(NC(=O)c2ccccc2)c(C#N)c2nc3ccccc3nc21 (configuration not stated),16,42,69*,35,49
CCNc1nc(NCC)n2c(SCC(=O)Nc3ccccc3[N+](=O)[O-])nnc2n1,-10,3,-1,7,14
CCOC(=O)N1CCN(C(=O)CN(Cc2ccc(Cl)cc2)S(=O)(=O)c2ccc(C)cc2)CC1,22,-19,-2,1,-7
COc1cc(/C=C/c2[nH]c(=O)[nH]c(=O)c2[N+](=O)[O-])ccc1OCCC(C)C,-3,2,15,-18,77*
O=c1ccc2cc3c(-c4ccccc4)coc3cc2o1,-7,18,9,0,5
Cc1nc2c(-c3ccccc3)c(C)[nH]n2c(=O)c1Cc1ccccc1,46,22,52*,16,18
CCc1cc2ccccc2nc1SCC(=O)Nc1cc(C)on1,-6,27,-1,36,-1
C=C1C[C@H]2[C@@H]3CCc4cc(OC)ccc4[C@H]3CC[C@]12C,-20,10,76*,-5,19
COc1cc(/C=C/c2ccc3cccc(OC)c3n2)c(OC(C)=O)c([N+](=O)[O-])c1,17,38,9,-26,78*
Cc1oc2c(c1C(=O)N1CCC(C)CC1)C(=O)c1ccccc1C2=O,37,39,14,83*,?
CC(=O)O[C@H]1C(=O)[C@]2(C)[C@H]([C@H](OC(=O)c3ccccc3)[C@]3(O)C[C@H](OC(=O)[C@H](O)[C@@H](NC(=O)c4ccccc4)c4ccccc4)C(C)=C1C3(C)C)[C@]1(OC(C)=O)CO[C@@H]1C[C@@H]2O,51,45,1,95*,50
O=C(NCCN1CCCC1)c1ccc2c(c1)N(Cc1cccc(Cl)c1)C(=O)c1ccccc1S2(=O)=O,8,39,-2,-22,107*
CC(Sc1ccc(S(=O)(=O)N2CCOCC2)cn1)c1ccccc1Cl (configuration not stated),nt,6,nt,nt,15
C(=N\NC1=Nc2cccc3cccc1c23)/c1ccccn1,65*,nt,-2,-42,nt
Cc1c(Br)c([N+](=O)[O-])nn1CC(=O)NCCc1c[nH]c2ccccc12,41,14,-4,28,5
CCCN(C1CCS(=O)(=O)C1)S(=O)(=O)c1ccc(F)cc1 (configuration not stated),-3,19,nt,4,-21
c1ccc(CSc2ncnc3c2oc2ccccc23)cc1,-4,4,52*,13,nt
SMILES,T cruzi inh,Mdm2 MdmX PPI,SKKanGAS inh,aSyn UTR inh,CSC inhib
Cc1cc(N(C)Cc2ccccc2)nc2cc(O)ccc12,-11,-35,-4,-41,10
Cc1ccc(-c2c[n+](Cc3ccc(Cl)c(Cl)c3)c3n2CCC3)cc1,49,35,11,20,33
CCOc1ccccc1OCCCCCc1c(C)n[nH]c1C,-13,11,61*,2,-15
COc1ccc(C(=O)c2c(-c3cccc(C)c3)oc3ccc(N4CCOCC4)cc23)cn1,22,18,10,5,14
C(=N\Nc1nc2ccccc2s1)/c1ccc2c(c1)OCO2,-9,-209,-3,-190,nt
Cc1ccc2nc(/C(C#N)=C\c3ccc(N4CCCCC4)c([N+](=O)[O-])c3)[nH]c2c1,72*,15,16,-45,69
COc1cccc(CN(c2ccc3c(c2)CCC3)S(=O)(=O)c2ccc(-n3cnnn3)c(OC)c2)c1,34,29,0,19,nt
Cc1ccc(Nc2nc(N)c([N+](=O)[O-])c(NCc3ccco3)n2)cc1C,26,-3,60*,-55,84*
Cn1c(-c2ccccc2)c(C(=O)CCl)c2ccccc21,71*,nt,7,28,nt
O=[N+]([O-])c1cc(-c2n[nH]c(-c3ccccc3)n2)cc([N+](=O)[O-])c1,72*,14,2,-76,2
COc1ccc(C(=O)Nc2ccc3[nH]ccc3c2)cc1,-4,-65,14,66*,32
CN(Cc1ccccc1)C(=S)Nc1cccnc1,1,-13,11,7,-7
Nc1nc(Nc2ccccc2)nc(NCc2ccccc2)c1[N+](=O)[O-],13,19,28,84*,57
Cc1ccc(-n2cc(CN3CCC(O)(c4ccccn4)CC3)c(-c3ccc(F)cc3)n2)cc1,55*,24,-3,-20,4
COc1ccccc1-c1cc(C(=O)N/N=C/c2sccc2C)c2ccccc2n1,13,46,10,39,-17
Cn1c(-c2ccccc2)c(CCO)c2ccccc21,-4,24,2,7,-20
Cc1ccc2cc(/C=N/NC(=O)[C@H]3C[C@@H]3c3ccccc3)c(Cl)nc2c1,55*,6,18,-7,6
O=C(Nc1ccccc1N1CCCC1)c1ccc([N+](=O)[O-])o1,62*,22,8,-112,10
Cc1onc(-c2ccccc2)c1C(=O)NNC(=S)NC(=O)c1ccc(Cl)cc1Cl,-33,16,80*,11,-1
O=C(Nc1ccc2ccccc2c1)c1ccc(Cl)cc1,-12,-126,-19,-23,1
CS(=O)(=O)c1ccc(C(=O)N2CC(=O)Nc3ccccc32)cc1,3,-11,-2,12,-7
Cc1cnccc1CNC(=O)C1CCC(=O)N(Cc2ccc(Cl)cc2)C1 (configuration not stated),-1,-7,1,-5,-11
CC(=O)Nc1ccc(OS(=O)(=O)c2ccc([N+](=O)[O-])cc2)cc1,71*,13,-6,-115,-5
NNC(=O)c1cccc(COc2ccc3c(c2)CCC3)c1,14,10,10,71*,-6
CCN(CC)CCCNC(=S)N1CCN(c2nc(-c3ccccc3)cs2)CC1,19,15,0,-9,79*
CC(=O)N/C(=C\c1ccccc1)C(=O)OC(C)C(=O)NCc1ccccc1 (configuration not stated),-4,4,-5,-2,-16
